Measured values: ChEMBL document CHEMBL1156913, “Design and synthesis of anti-breast cancer agents from 4-piperazinylquinoline: a hybrid pharmacophore approach” (Bioorg Med Chem, 2010)
Active and inactive are the calls of the source. No cut-off for these calls is given here.

Legend:
MCF7 [1] = assay: Induction of apoptosis in human MCF7 cells assessed as cell death; format: functional, cell-based
MCF7 [2] = assay: Cytotoxicity against human MCF7 cells after 48 hrs by SRB assay; format: functional; details: MCF7, 48 h
Summary of the method: (§1)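 5000–10,000 cells/well preincubated 24 h at 37 °C, 5% CO2, with TCA-fixed time-zero wells. Fivefold serial dilutions (100 to 0.0064 µM) and a DMSO-matched medium control, exposed 48 h. Fixed in 10% TCA for 60 min at 4 °C, stained with 0.4% SRB in 1% acetic acid, solubilized in 10 mM Tris base, read at 515–564 nm. GI50 from variable-slope sigmoidal fits; triplicates, at least two independent experiments.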

MCF-10A = assay: Cell cycle arrest in human MCF10A cells assessed as decrease in at S phase at 20 uM by flow cytometry; format: functional, cell-based
Summary of the method: (§2)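 MCF7 (RPMI 1640, 10% FBS, 2 mM L-glutamine) or MCF10A (mammary epithelial basal medium plus MEGM supplements) treated 24 h at 20 or 40 µM with DMSO vehicle controls. 2.0 × 10^6 cells fixed in ice-cold 70% ethanol at -20 °C, then stained 30 min at 37 °C with 100 µg/mL PI, RNase A, 0.3% NP-40 and 0.1% sodium citrate. Phase fractions taken from DNA-content histograms.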

MCF7 [3] = assay: Induction of apoptosis in human MCF7 cells assessed as cell death at 40 uM after 24 hrs; format: functional
Summary of the method: (§3)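 MCF7 cells grown in RPMI 1640 with 10% FBS and 2 mM L-glutamine at 37 °C, 5% CO2. Treated 24 h, with DMSO-only medium as negative control. 2.0 × 10⁶ cells harvested, fixed in ice-cold 70% ethanol at −20 °C, and stained 30 min at 37 °C with PI mix (100 µg/mL PI, RNase A, 0.3% NP-40, 0.1% sodium citrate). DNA content read by flow cytometry; apoptotic fraction taken from DNA histograms.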

MCF7 [4] = assay: Cell cycle arrest in human MCF7 cells assessed as accumulation at G2/M phase at 20 uM by flow cytometry; format: functional; summary of the method: as §2
MCF7 [5] = assay: Cell cycle arrest in human MCF7 cells assessed as accumulation at G1/G0 phase at 20 uM by flow cytometry; format: functional; summary of the method: as §2
[6] = Cytotoxicity against human MCF10A cells after 48 hrs by SRB assay; format: cell-based, MCF-10A; summary of the method: as §1
MCF7 [7] = assay: Cell cycle arrest in human MCF7 cells assessed as accumulation at S phase at 20 uM by flow cytometry; format: functional; summary of the method: as §2
MCF7 [8] = assay: Induction of apoptosis in human MCF7 cells assessed as cell death at 20 uM after 24 hrs; format: functional; summary of the method: as §3
[9] = Cytotoxicity against human 184B5 cells after 48 hrs by SRB assay; format: cell-based; summary of the method: as §1
MCF7 [10] = assay: Cell cycle arrest in human MCF7 cells assessed as accumulation at S phase at 40 uM by flow cytometry; format: functional; summary of the method: as §2
MDA-MB-468 = assay: Cytotoxicity against human MDA-MB-468 cells after 48 hrs by SRB assay; format: functional; details: MDA-MB-468, 48 h; summary of the method: as §1
MCF7 [11] = assay: Cell cycle arrest in human MCF7 cells assessed as accumulation at G1/G0 phase at 40 uM by flow cytometry; format: functional; summary of the method: as §2
MCF7 [12] = assay: Cell cycle arrest in human MCF7 cells assessed as accumulation at G2/M phase at 40 uM by flow cytometry; format: functional; summary of the method: as §2

SMILES	GI50 (MCF7 [2]) [µM]	GI50 at 48 h [6] [µM]	GI50 at 48 h [9] [µM]	GI50 (MDA-MB-468) [µM]	further results
O=C1C(=O)N(CN2CCN(c3ccnc4cc(Cl)ccc34)CC2)c2cccc(Br)c21	15.1	65.6	49	15.9	Activity (MCF7 [1]): Dose-dependent effect; Activity (MCF-10A): inactive; Activity (MCF7 [3]): 10%; Activity (MCF7 [4]): 14%; Activity (MCF7 [5]): 63%; Activity (MCF7 [7]): 18%; Activity (MCF7 [8]): 6%; Activity (MCF7 [10]): 14%; Activity (MCF7 [11]): 64%; Activity (MCF7 [12]): 12%
O=C1C(=O)N(CN2CCN(c3ccnc4cc(Cl)ccc34)CC2)c2ccccc21	48.3	45.9	71.7	37.9	
NC(=S)N/N=C1/C(=O)N(CN2CCN(c3ccnc4cc(C(F)(F)F)ccc34)CC2)c2cccc(Cl)c21	21.6	51.7	87.8	23	Activity (MCF-10A): inactive; Activity (MCF7 [3]): Active; Activity (MCF7 [4]): 12%; Activity (MCF7 [5]): 64%; Activity (MCF7 [7]): 17%; Activity (MCF7 [8]): Active; Activity (MCF7 [10]): 16%; Activity (MCF7 [11]): 65%; Activity (MCF7 [12]): 11%
O=C1C(=O)N(CN2CCN(c3ccnc4cc(C(F)(F)F)ccc34)CC2)c2cc(Cl)ccc21	15.8	32.8	25.2	26.1	
NC(=S)N/N=C1/C(=O)N(CN2CCN(c3ccnc4cc(C(F)(F)F)ccc34)CC2)c2cccc(Br)c21	50.6	30.6	26.4	30.4	
O=C1C(=O)N(CN2CCN(c3ccnc4cc(C(F)(F)F)ccc34)CC2)c2cccc(Br)c21	66.8	37.9	49.7	52.2	
O=C1C(=O)N(CN2CCN(c3ccnc4cc(Cl)ccc34)CC2)c2cc(Cl)ccc21	26.1	67.8	47.5	36.6	
NC(=S)N/N=C1\C(=O)Nc2cc(Br)ccc21	17.9	32	34.9	18.6	
NC(=S)N/N=C1\C(=O)Nc2cccc(Br)c21	14.8	21.4	22.6	21.2	
NC(=S)N/N=C1/C(=O)N(CN2CCN(c3ccnc4cc(Cl)ccc34)CC2)c2cc(Cl)ccc21	22.5	64.6	41.3	26.5	
NC(=S)N/N=C1\C(=O)Nc2cccc(Cl)c21	30.2	28.7	25.9	24	
O=C1C(=O)N(CN2CCN(c3ccnc4cc(C(F)(F)F)ccc34)CC2)c2cc(Br)ccc21	28.1	24.4	21.8	24.8	
NC(=S)N/N=C1/C(=O)N(CN2CCN(c3ccnc4cc(C(F)(F)F)ccc34)CC2)c2cc(Cl)ccc21	24.6	38.8	20.1	11	
NC(=S)N/N=C1/C(=O)N(CN2CCN(c3ccnc4cc(Cl)ccc34)CC2)c2cc(Br)ccc21	11.4	22.1	13.1	11.2	
NC(=S)/N=N/c1c(O)[nH]c2ccccc12	36.9	88.8	60.4	35.5	
NC(=S)N/N=C1/C(=O)N(CN2CCN(c3ccnc4cc(Cl)ccc34)CC2)c2cccc(Cl)c21	57.5	19.8	20.7	57.6	
NC(=S)N/N=C1/C(=O)N(CN2CCN(c3ccnc4cc(C(F)(F)F)ccc34)CC2)c2cc(Br)ccc21	35.5	26.9	21.4	39.6	
CCN(CC)CCCC(C)Nc1ccnc2cc(Cl)ccc12 (stereo unspecified) [CHLOROQUINE]		81.3	76.1		
NC(=S)N/N=C1/C(=O)N(CN2CCN(c3ccnc4cc(C(F)(F)F)ccc34)CC2)c2ccccc21	13.9	22.6	20.2	10.3	
NC(=S)N/N=C1/C(=O)N(CN2CCN(c3ccnc4cc(Cl)ccc34)CC2)c2cccc(Br)c21	46.6	29.4	46.4	40.4	
O=C1C(=O)N(CN2CCN(c3ccnc4cc(C(F)(F)F)ccc34)CC2)c2cccc(Cl)c21	16.9	24	47.4	28.4	
O=C1C(=O)N(CN2CCN(c3ccnc4cc(Cl)ccc34)CC2)c2cccc(Cl)c21	39.1	25.6	77.7	37.8	
O=C1C(=O)N(CN2CCN(c3ccnc4cc(Cl)ccc34)CC2)c2cc(Br)ccc21	17.6	17.9	33.2	35.8	
O=C1C(=O)N(CN2CCN(c3ccnc4cc(C(F)(F)F)ccc34)CC2)c2ccccc21	34	70	43.9	15.3	
NC(=S)N/N=C1\C(=O)Nc2cc(Cl)ccc21	17.2	48.5	40.8	17.7	
NC(=S)N/N=C1/C(=O)N(CN2CCN(c3ccnc4cc(Cl)ccc34)CC2)c2ccccc21	23	27.7	28.8	20.6	
